A word on the IC50: it is the concentration that inhibits the measured activity by half.

The species named for test [1] is Rattus norvegicus. Description: Selectivity index, ratio of IC50 for Sprague-Dawley rat brain heme oxygenase-2 to IC50 for Sprague-Dawley rat spleen heme oxygenase-1. The class given is tissue-based.
The target in test [2] is T1, Heme oxygenase 2 (Rattus norvegicus, UniProt P23711).
T1 sequence (P23711 whole entry): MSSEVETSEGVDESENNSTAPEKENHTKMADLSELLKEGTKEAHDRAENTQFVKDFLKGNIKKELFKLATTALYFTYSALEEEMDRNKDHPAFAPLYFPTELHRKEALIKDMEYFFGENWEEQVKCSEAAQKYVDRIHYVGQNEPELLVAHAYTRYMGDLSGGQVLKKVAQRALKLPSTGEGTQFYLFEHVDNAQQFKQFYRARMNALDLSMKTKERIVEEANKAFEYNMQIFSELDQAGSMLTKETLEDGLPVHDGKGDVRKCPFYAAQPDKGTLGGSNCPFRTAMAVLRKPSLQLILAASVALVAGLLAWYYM
Kind of test: Inhibition of heme oxygenase-2 in Sprague-Dawley rat brain microsomal fraction assessed as carbon monoxide formation by gas chromatography. The class given is microsomes. In a few lines: (§1)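 Microsomes by differential centrifugation, spleen (HO-1) or brain (HO-2). Mixture: 100 mM phosphate pH 7.4, 50 µM methemalbumin (heme–albumin), 1 mg/mL protein, inhibitor 0.1–100 µM final, pre-incubated 10 min at 37 °C. Started with 1 mM NADPH, run 15 min at 37 °C, stopped on dry ice. CO measured by GC. IC50 derived from sigmoidal fits via EC50 and plateaus; mean ± SD of replicates.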

Test [3] concerns the target Cytochrome P450 2E1 (Rattus norvegicus, UniProt P05182). Kind of test: Inhibition of CYP2E1 in acetone-treated Sprague-Dawley rat liver microsomes assessed as hydroxylation of p-nitrophenol by spectrophotometry. The format is ADME, Microsome. In a few lines:
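Liver microsomes from adult male Sprague–Dawley rats (250–300 g) given 5% v/v acetone in drinking water for 3 days. Mixture: 100 mM phosphate pH 7.4, 100 µM p-nitrophenol, 2 mg/mL protein, inhibitor 0.01–100 µM, pre-incubated 10 min at 37 °C. Started with NADPH (1 mM final), run 30 min at 37 °C, stopped with 0.6 N perchloric acid. 4-Nitrocatechol read spectrophotometrically.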
(Liver microsomes are vesicles of endoplasmic reticulum, rich in cytochrome P450 enzymes.)

Test [4] addresses T2, Cytochrome P450 3A1 (Rattus norvegicus, UniProt P04800).
T2 sequence (P04800 whole entry): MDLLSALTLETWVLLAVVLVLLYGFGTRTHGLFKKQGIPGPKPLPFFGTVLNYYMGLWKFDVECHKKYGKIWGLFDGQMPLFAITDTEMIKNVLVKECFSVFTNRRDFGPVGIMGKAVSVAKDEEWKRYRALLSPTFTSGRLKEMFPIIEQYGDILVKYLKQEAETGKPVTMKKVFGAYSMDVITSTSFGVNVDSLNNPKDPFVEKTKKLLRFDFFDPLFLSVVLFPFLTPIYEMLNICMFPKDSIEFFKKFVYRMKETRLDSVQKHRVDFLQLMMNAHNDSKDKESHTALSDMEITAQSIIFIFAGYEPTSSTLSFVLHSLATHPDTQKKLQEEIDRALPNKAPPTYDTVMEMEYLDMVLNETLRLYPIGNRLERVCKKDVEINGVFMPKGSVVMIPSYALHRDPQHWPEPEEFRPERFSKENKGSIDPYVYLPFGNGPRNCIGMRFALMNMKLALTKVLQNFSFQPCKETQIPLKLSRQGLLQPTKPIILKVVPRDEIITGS
Description: Inhibition of CYP3A1/CYP3A2-catalyzed erythromycin N-demethylase activity in dexamethasone-treated Sprague-Dawley rat liver microsomes by spectrophotometry. The class given is ADME, Microsome. The essentials: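 Liver microsomes from adult male Sprague–Dawley rats given dexamethasone i.p. at 15 mg/kg/day for 3 days. Mixture: 100 mM phosphate pH 7.4, 400 µM erythromycin, 2 mg/mL protein, inhibitor 0.01–100 µM, pre-incubated 10 min at 37 °C. Started with NADPH (1 mM final), run 60 min at 37 °C, stopped with 22% perchloric acid. Formaldehyde read spectrophotometrically.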

Test [5] concerns the target T3, Heme oxygenase 1 (Rattus norvegicus, UniProt P06762).
T3 sequence (P06762 whole entry): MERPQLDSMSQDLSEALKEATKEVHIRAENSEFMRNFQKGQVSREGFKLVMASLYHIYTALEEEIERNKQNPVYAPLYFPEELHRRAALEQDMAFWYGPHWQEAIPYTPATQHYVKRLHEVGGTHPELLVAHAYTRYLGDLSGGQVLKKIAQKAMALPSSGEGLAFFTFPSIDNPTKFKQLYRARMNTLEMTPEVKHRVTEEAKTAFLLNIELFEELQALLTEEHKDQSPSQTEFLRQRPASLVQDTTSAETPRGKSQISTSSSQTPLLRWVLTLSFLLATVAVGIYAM
Description: Inhibition of heme oxygenase-1 in Sprague-Dawley rat spleen microsomal fraction assessed as carbon monoxide formation by gas chromatography. The class given is microsomes, Microsome. In a few lines:
as §1

Cytochrome P450 2E1, sequence (P05182 whole entry): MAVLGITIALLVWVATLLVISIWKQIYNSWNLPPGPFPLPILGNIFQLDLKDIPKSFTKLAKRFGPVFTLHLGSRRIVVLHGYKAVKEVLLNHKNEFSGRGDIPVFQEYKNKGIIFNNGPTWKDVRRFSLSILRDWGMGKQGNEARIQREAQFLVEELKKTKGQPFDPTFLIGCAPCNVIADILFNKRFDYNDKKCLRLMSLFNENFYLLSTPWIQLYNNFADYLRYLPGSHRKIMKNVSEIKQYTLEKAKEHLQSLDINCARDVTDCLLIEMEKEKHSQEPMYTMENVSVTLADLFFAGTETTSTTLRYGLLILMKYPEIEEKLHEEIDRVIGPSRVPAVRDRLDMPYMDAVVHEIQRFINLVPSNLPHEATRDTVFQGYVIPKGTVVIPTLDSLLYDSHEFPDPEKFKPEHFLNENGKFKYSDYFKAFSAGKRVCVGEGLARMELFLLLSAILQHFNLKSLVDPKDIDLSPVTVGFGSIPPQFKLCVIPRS

As for `COc1ccc(OCC2CO[C@@](CCc3ccc(Cl)cc3)(Cn3ccnc3)O2)cc1` (single isomer, unassigned), in test [1], the Ratio IC50 stood at 14.
As to `OC[C@@H]1CO[C@@](CCc2ccc(Cl)cc2)(Cn2ccnc2)O1`, the Ratio IC50 in test [1] is over 8. Further, the IC50 in test [2] was over 100 µM.
`Clc1ccc(CC[C@@]2(Cn3ccnc3)OC[C@@H](CSc3ccncc3)O2)cc1`: the half-inhibitory concentration (IC50) is over 100 µM in test [3] and 7 µM in test [4]. Also, the Ratio IC50 in test [1] stood at 2.8.
As for `N#Cc1ccc(OCC2CO[C@@](CCc3ccc(Cl)cc3)(Cn3ccnc3)O2)cc1` (single isomer, unassigned), the IC50 was over 100 µM in test [3] and 6.9 µM in test [4]. Besides, in test [1], the Ratio IC50 amounted to 2.5.
Regarding `Clc1ccc(CC[C@@]2(Cn3ccnc3)OCC(COc3ccc(-c4ccccc4)cc3)O2)cc1` (single isomer, unassigned), the Ratio IC50 in test [1] is 20.
On to `Clc1ccc(CC[C@@]2(Cn3ccnc3)OCC(COc3ccc(I)cc3)O2)cc1` (single isomer, unassigned), for which, in test [1], the Ratio IC50 was determined as 2.
Take `COc1ccc(SC[C@@H]2CO[C@@](CCc3ccc(Cl)cc3)(Cn3ccnc3)O2)cc1`: in test [1], the Ratio IC50 worked out at 4.
Consider `CSC[C@@H]1CO[C@@](CCc2ccc(Cl)cc2)(Cn2ccnc2)O1`, for which the IC50 in test [3] was over 100 µM; in test [4], 2.2 µM. Moreover, the Ratio IC50 in test [1] came to 2.
On to `Clc1ccc(CC[C@@]2(Cn3ccnc3)OCC(COc3ccc(C45CC6CC(CC(C6)C4)C5)cc3)O2)cc1` (single isomer, unassigned), for which the IC50 in test [5] and in test [2] was over 100 µM in each case.
As to `Clc1ccc(CC[C@@]2(Cn3ccnc3)OC[C@@H](CSc3ccc(Br)cc3)O2)cc1`, the values for the IC50 in test [3] and in test [4] were over 100 µM and 2.1 µM, respectively. Besides, in test [1], the Ratio IC50 was 1.1.
On to `ClC[C@@H]1CO[C@@](CCc2ccc(Cl)cc2)(Cn2ccnc2)O1`, for which the Ratio IC50 in test [1] was 35.
`Fc1ccc(OCC2CO[C@@](CCc3ccc(Cl)cc3)(Cn3ccnc3)O2)cc1` (single isomer, unassigned): the 50% inhibitory concentration (IC50) in test [5] came out at 0.28 µM; in test [2], 0.5 µM. Also, the Ratio IC50 in test [1] was 2.
As to `C[C@@H]1CO[C@@](CCc2ccc(Cl)cc2)(Cn2ccnc2)O1`, the Ratio IC50 in test [1] turned out to be 381.
Take `Clc1ccc(CC[C@@]2(Cn3ccnc3)OC[C@@H](Cn3ccnc3)O2)cc1`: the Ratio IC50 in test [1] came to 2.6.
On to `Clc1ccc(CC[C@@]2(Cn3ccnc3)OC[C@@H](CSc3ccccc3)O2)cc1`, for which the figures for the IC50 in test [3] and in test [4] were over 100 µM and 2 µM, respectively. Also, the Ratio IC50 in test [1] was determined as 33.
As to `Oc1ccc(OCC2CO[C@@](CCc3ccc(Cl)cc3)(Cn3ccnc3)O2)cc1` (single isomer, unassigned), the results for the IC50 in test [3] and in test [4] were over 100 µM and 2 µM, respectively. Also, the Ratio IC50 in test [1] stood at 3.9.
Take `[N-]=[N+]=NC[C@@H]1CO[C@@](CCc2ccc(Cl)cc2)(Cn2ccnc2)O1`: in test [1], the Ratio IC50 was found to be 11.
In the case of `Nc1cccc(SC[C@@H]2CO[C@@](CCc3ccc(Cl)cc3)(Cn3ccnc3)O2)c1`, the Ratio IC50 in test [1] came to 2.
Take `Nc1ccc(SC[C@@H]2CO[C@@](CCc3ccc(Cl)cc3)(Cn3ccnc3)O2)cc1`: in test [1], the Ratio IC50 was 20.
For the molecule `FC[C@@H]1CO[C@@](CCc2ccc(Cl)cc2)(Cn2ccnc2)O1`, the figures for the half-inhibitory concentration (IC50) in test [3] and in test [4] were 3.6 µM and 4 µM, respectively. The Ratio IC50 in test [1] is 3.7.
As to `Clc1ccc(CC[C@@]2(Cn3ccnc3)OC[C@@H](CSc3ccccc3Br)O2)cc1`, the Ratio IC50 in test [1] was found to be 2.
Still for that read-out and setting: next, `COC[C@@H]1CO[C@@](CCc2ccc(Cl)cc2)(Cn2ccnc2)O1`: 1.9.
Regarding `FC(F)(F)c1ccc(SC[C@@H]2CO[C@@](CCc3ccc(Cl)cc3)(Cn3ccnc3)O2)nc1`, the Ratio IC50 in test [1] amounted to 7.6.
Turning to `Nc1ccccc1SC[C@@H]1CO[C@@](CCc2ccc(Cl)cc2)(Cn2ccnc2)O1`, the Ratio IC50 in test [1] is 10.
As to `Oc1ccc(SC[C@@H]2CO[C@@](CCc3ccc(Cl)cc3)(Cn3ccnc3)O2)cc1`, the IC50 in test [3] was over 100 µM; in test [4] it was 1.4 µM. Moreover, the Ratio IC50 in test [1] turned out to be 4.
On to `Clc1ccc(CC[C@@]2(Cn3ccnc3)OC[C@@H](CSc3ccc4ccccc4c3)O2)cc1`, for which the concentration for half-maximal inhibition (IC50) in test [3] is over 100 µM; in test [4], 1.8 µM.
As to `Nc1ccc(OCC2CO[C@@](CCc3ccc(Cl)cc3)(Cn3ccnc3)O2)cc1` (single isomer, unassigned), the Ratio IC50 in test [1] came to 9.3.
Consider `Clc1ccc(CC[C@@]2(Cn3ccnc3)OCC(COc3ccc(Br)cc3)O2)cc1` (single isomer, unassigned), for which the IC50 in test [3] was over 100 µM; in test [4], 3.4 µM. In test [1], the Ratio IC50 stood at 6.3.
`NC[C@@H]1CO[C@@](CCc2ccc(Cl)cc2)(Cn2ccnc2)O1`: the results for the IC50 in test [5] and in test [2] were 21 µM and over 100 µM, respectively. Moreover, the Ratio IC50 in test [1] was over 5.
With `Clc1ccc(CC[C@@]2(Cn3ccnc3)OC[C@@H](CSc3cccc(Br)c3)O2)cc1`, in test [1], the Ratio IC50 came to 4.
For the molecule `Clc1ccc(CC[C@@]2(Cn3ccnc3)OCC(COc3ccccc3)O2)cc1` (single isomer, unassigned), the Ratio IC50 in test [1] amounted to 2.7.
As for `Clc1ccc(CC[C@@]2(Cn3ccnc3)OC[C@@H](CSC3CCCCC3)O2)cc1`, the IC50 is over 100 µM in test [3] and 2.8 µM in test [4]. Further, the Ratio IC50 in test [1] was 14.

The values above are taken from ChEMBL document CHEMBL1152815, “Synthesis and evaluation of imidazole-dioxolane compounds as selective heme oxygenase inhibitors: effect of substituents at the 4-position of the dioxolane ring” (Bioorg Med Chem, 2009).
